# From ChEMBL document CHEMBL5038590, “Discovery of G Protein-Biased Ligands against 5-HT7R” (J Med Chem, 2021)
# Experiments:
# [1] = target: 5-hydroxytryptamine receptor 1E (Homo sapiens, UniProt P28566); experiment: Binding affinity to 5-HT1ER (unknown origin)
# In short: (§1)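 Run by the NIMH Psychoactive Drug Screening Program as competition radioligand binding on crude membranes of cells expressing the recombinant receptor. Eleven dilutions (0.05 nM–50 μM, prepared at 5× assay concentration) were made in 50 mM Tris-HCl, 10 mM MgCl₂, 1 mM EDTA, pH 7.4. Incubation was 1.5 h at rt in the dark, followed by GF/B filtration (0.3% PEI) and scintillation counting. IC₅₀ was converted to Ki; at least triplicate.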
# [2] = target: 5-hydroxytryptamine receptor 1D (Homo sapiens, UniProt P28221); experiment: Binding affinity to 5-HT1DR (unknown origin); in short: as §1
# [3] = target: T1, 5-hydroxytryptamine receptor 1A (Homo sapiens, UniProt P08908); experiment: Binding affinity to 5-HT1AR (unknown origin); in short: as §1
# T1 sequence (P08908 whole entry): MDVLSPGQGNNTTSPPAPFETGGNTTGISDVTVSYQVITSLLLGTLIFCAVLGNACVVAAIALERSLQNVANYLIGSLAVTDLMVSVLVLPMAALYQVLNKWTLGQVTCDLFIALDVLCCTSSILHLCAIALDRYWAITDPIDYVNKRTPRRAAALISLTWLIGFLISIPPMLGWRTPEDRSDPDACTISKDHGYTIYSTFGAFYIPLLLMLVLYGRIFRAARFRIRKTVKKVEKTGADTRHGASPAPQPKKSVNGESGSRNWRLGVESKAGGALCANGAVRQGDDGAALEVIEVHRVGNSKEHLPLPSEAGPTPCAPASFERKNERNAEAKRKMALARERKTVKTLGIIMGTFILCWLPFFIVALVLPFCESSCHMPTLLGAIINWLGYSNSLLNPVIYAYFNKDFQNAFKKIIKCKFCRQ
# [4] = target: T2, 5-hydroxytryptamine receptor 3A (Homo sapiens, UniProt P46098); experiment: Binding affinity to 5-HT3R (unknown origin); in short: as §1
# T2 sequence (P46098 whole entry): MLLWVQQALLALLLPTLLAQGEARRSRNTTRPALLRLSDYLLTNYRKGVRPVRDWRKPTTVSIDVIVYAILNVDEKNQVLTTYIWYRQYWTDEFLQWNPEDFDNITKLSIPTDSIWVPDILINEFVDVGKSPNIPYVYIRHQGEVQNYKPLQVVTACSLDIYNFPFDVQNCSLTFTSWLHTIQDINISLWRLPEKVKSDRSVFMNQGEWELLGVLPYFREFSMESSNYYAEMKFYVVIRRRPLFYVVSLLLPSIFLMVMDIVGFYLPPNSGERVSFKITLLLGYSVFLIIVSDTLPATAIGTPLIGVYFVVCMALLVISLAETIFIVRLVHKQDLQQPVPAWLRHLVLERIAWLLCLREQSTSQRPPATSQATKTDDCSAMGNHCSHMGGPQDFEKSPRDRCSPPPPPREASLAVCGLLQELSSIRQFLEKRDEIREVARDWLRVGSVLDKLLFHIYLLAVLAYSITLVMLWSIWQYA
# [5] = target: T3, 5-hydroxytryptamine receptor 7 (Homo sapiens, UniProt P34969); experiment: Agonist activity at 5-HT7R (unknown origin) transfected in HEK293 cells expressing tTA-dependent luciferase reporter and beta arrestin 2-TEV fusion gene assessed as beta arrestin recruitment incubated for 22 hrs by Tango assay; format: functional, cell-based
# [6] = target: T4, 5-hydroxytryptamine receptor 2C (Homo sapiens, UniProt P28335); experiment: Binding affinity to 5-HT2CR (unknown origin); in short: as §1
# T4 sequence (P28335 whole entry): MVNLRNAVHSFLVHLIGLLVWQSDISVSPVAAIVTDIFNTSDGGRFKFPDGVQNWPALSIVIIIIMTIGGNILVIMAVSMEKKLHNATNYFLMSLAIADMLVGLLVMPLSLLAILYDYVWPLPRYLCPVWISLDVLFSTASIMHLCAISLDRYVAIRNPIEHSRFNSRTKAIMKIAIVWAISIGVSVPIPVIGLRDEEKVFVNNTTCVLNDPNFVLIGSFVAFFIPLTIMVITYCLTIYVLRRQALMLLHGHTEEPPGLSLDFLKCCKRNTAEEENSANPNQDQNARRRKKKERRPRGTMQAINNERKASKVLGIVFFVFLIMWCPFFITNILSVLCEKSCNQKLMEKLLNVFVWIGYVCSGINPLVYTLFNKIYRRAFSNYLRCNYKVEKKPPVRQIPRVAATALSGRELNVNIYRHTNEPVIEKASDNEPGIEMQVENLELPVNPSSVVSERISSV
# [7] = target: 5-hydroxytryptamine receptor 2A (Homo sapiens, UniProt P28223); experiment: Binding affinity to 5-HT2AR (unknown origin); in short: as §1
# [8] = target: 5-hydroxytryptamine receptor 1B (Homo sapiens, UniProt P28222); experiment: Binding affinity to 5-HT1BR (unknown origin); in short: as §1
# [9] = target: 5-hydroxytryptamine receptor 6 (Homo sapiens, UniProt P50406); experiment: Binding affinity to 5-HT6R (unknown origin); in short: as §1
# [10] = target: 5-hydroxytryptamine receptor 5A (Homo sapiens, UniProt P47898); experiment: Binding affinity to 5-HT5AR (unknown origin); in short: as §1
# [11] = target: T3, 5-hydroxytryptamine receptor 7; experiment: Displacement of [3H] D-lysergic acid diethylamide from 5-HT7R (unknown origin) transfected in HEK293 cells incubated for 1.5 hrs by microbeta scintillation counter analysis; format: cell-based
# [12] = target: 5-hydroxytryptamine receptor 2B (Homo sapiens, UniProt P41595); experiment: Binding affinity to 5-HT2BR (unknown origin); in short: as §1
# Mus musculus [13] = experiment: Effect on wild type mouse assessed as time taken for duration of self grooming at 30 mg/kg, ip after 30 mins under 40 lux lighting (reference value: 43.7 +/- 10.8 sec); format: functional; conditions: 0.5 h
# Mus musculus [14] = experiment: Effect on shank3-/- mouse model of autism spectrum disorder assessed as time taken for duration of self grooming at 30 mg/kg, ip after 30 mins under 40 lux lighting (reference value: 224 +/- 47.4 sec); format: functional; conditions: 0.5 h
# [15] = target: T3, 5-hydroxytryptamine receptor 7
# Sequence of 5-hydroxytryptamine receptor 5A (P47898 whole entry): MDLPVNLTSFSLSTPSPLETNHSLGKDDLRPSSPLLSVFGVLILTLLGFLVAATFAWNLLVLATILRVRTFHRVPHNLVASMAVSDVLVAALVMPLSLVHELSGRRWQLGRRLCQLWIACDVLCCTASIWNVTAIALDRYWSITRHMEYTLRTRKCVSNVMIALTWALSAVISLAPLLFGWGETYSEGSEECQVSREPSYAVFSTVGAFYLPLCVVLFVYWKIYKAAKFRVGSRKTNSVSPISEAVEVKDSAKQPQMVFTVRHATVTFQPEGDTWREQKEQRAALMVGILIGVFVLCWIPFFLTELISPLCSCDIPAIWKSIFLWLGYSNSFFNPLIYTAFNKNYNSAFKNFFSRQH
# Sequence of 5-hydroxytryptamine receptor 1E (P28566 whole entry): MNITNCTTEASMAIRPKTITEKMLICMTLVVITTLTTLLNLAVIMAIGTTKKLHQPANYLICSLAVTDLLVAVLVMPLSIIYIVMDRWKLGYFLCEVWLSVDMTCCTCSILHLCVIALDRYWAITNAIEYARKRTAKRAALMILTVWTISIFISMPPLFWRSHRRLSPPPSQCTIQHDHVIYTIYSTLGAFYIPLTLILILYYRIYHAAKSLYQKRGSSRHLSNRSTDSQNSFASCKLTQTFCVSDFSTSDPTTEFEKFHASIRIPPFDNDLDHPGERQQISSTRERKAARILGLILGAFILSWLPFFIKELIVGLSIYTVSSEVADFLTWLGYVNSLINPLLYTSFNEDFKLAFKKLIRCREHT
# Sequence of 5-hydroxytryptamine receptor 1D (P28221 whole entry): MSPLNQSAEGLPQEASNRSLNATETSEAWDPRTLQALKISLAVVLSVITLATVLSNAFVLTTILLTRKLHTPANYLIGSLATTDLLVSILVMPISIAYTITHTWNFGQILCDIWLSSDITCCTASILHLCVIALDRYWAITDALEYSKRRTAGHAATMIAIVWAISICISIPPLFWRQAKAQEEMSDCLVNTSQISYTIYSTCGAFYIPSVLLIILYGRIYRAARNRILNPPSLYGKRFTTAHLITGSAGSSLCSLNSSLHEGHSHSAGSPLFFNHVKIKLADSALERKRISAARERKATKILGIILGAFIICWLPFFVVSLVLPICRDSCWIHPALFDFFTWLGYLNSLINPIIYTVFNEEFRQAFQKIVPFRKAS
# Sequence of 5-hydroxytryptamine receptor 1B (P28222 whole entry): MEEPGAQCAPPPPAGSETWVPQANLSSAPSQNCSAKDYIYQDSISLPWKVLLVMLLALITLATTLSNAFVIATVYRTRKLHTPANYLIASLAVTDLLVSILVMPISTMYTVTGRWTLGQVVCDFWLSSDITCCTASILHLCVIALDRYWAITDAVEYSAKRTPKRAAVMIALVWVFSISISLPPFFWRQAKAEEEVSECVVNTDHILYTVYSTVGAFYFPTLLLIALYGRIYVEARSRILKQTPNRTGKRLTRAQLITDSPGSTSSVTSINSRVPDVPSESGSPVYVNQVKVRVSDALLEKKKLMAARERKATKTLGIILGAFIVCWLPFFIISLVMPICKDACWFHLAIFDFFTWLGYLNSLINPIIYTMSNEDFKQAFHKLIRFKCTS
# T3 sequence (P34969 whole entry, the tested form may be a part): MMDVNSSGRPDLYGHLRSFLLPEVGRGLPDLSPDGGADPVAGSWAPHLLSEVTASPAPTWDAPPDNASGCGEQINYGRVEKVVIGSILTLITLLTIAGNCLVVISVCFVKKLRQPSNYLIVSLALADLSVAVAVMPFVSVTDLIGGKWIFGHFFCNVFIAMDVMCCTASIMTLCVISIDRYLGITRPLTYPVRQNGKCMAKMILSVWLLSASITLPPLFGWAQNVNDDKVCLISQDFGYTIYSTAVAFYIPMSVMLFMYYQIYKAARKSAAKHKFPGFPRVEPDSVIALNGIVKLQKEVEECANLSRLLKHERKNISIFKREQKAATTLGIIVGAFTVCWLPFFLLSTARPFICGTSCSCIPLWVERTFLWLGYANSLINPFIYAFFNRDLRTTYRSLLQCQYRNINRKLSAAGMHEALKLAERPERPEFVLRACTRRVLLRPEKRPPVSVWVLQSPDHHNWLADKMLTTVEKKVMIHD
# Sequence of 5-hydroxytryptamine receptor 2B (P41595 whole entry): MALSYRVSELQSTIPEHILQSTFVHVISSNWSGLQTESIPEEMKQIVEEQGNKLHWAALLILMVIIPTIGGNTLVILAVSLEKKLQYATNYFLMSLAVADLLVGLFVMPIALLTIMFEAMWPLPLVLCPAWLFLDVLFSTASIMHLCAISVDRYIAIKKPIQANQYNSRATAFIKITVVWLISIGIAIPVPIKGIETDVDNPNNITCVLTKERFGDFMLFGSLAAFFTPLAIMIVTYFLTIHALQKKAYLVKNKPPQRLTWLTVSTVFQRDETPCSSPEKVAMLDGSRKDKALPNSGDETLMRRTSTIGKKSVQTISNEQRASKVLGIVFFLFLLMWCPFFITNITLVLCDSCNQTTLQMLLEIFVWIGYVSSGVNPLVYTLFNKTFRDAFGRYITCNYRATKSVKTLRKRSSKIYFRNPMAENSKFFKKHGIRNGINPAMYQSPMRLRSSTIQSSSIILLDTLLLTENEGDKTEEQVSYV
# Sequence of 5-hydroxytryptamine receptor 2A (P28223 whole entry): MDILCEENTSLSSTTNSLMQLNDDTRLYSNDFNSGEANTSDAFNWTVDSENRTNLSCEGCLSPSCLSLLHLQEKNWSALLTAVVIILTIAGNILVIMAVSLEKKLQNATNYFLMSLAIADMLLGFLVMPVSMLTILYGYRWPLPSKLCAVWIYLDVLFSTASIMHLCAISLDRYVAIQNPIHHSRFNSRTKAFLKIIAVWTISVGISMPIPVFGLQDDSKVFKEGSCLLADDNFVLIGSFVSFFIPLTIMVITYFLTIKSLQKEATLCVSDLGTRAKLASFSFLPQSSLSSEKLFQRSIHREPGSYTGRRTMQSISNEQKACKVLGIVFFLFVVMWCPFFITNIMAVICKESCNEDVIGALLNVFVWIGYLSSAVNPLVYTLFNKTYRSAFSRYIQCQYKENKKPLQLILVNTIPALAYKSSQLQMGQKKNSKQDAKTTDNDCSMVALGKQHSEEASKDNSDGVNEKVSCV
# Sequence of 5-hydroxytryptamine receptor 6 (P50406 whole entry): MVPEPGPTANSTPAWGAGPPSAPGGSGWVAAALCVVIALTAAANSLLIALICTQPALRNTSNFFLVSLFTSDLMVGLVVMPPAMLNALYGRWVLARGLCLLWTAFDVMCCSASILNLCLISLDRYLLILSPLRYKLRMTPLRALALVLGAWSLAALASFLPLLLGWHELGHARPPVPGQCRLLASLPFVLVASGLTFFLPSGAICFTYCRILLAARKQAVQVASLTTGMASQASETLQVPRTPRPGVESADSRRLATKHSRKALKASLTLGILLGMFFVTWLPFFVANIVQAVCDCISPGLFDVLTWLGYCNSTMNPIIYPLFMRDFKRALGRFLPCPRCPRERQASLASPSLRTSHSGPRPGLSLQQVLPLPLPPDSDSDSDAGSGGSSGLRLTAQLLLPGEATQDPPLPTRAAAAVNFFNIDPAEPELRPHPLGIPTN
Structure (SMILES),Ki [1],Ki [2],Ki [3],Ki [4],EC50 ([5]; hek293),Ki [6],Ki [7],Ki [8],Ki [9],Ki [10],Ki ([11]; read-out: Ki),Ki [12],Time (Mus musculus [13]),Time (Mus musculus [14]),EC50 ([5]; read-out: EC50),EC50 [15],Ki ([11]; read-out: pKi (converted))
CCCCNCCc1ccc(Cl)c(-c2ccccc2OC)c1.Cl,> 10000 nM,110 nM,220 nM,> 10000 nM,Not Active,> 10000 nM,570 nM,280 nM,> 10000 nM,2400 nM,64 nM,130 nM,–,–,–,–,–
CC1CCN(CC[C@H]2CCCN2S(=O)(=O)c2cccc(O)c2)CC1,–,–,–,–,–,–,–,–,–,–,–,–,29.3 s,181 s,–,–,–
Cc1nn(C)c(C)c1-c1cccc(CCN(C)C)c1,–,–,–,–,–,–,–,–,–,–,1.3 nM,–,–,–,21 nM,83 nM,–
CCN(CC)CCc1ccc(Cl)c(-c2ccccc2OC)c1,6700 nM,8.4 nM,84 nM,> 10000 nM,Not Active,> 10000 nM,680 nM,160 nM,> 10000 nM,2100 nM,25 nM,320 nM,–,–,–,1900 nM,–
COc1ccccc1-c1cc(C2CCN(C)C2)ccc1Cl (stereo not drawn),4100 nM,19 nM,200 nM,420 nM,–,920 nM,1200 nM,12 nM,> 10000 nM,1000 nM,–,170 nM,–,–,–,–,–
CCCCNCc1ccc(Cl)c(-c2ccccc2OC)c1,> 10000 nM,2000 nM,–,> 10000 nM,Not Active,310 nM,280 nM,> 10000 nM,240 nM,360 nM,52 nM,15 nM,–,–,–,–,–
CNCc1ccc(Cl)c(-c2ccccc2OC)c1,2400 nM,1200 nM,1700 nM,> 10000 nM,–,200 nM,380 nM,1200 nM,1300 nM,420 nM,–,13 nM,–,–,150 nM,460 nM,–
CNCCc1ccc(Cl)c(-c2ccccc2OC)c1,180 nM,3.3 nM,280 nM,> 10000 nM,–,> 10000 nM,170 nM,84 nM,740 nM,910 nM,1.6 nM,69 nM,–,–,71 nM,73 nM,–
COc1ccccc1-c1cc(C2CCNC2)ccc1Cl (stereo not drawn),770 nM,3.4 nM,96 nM,590 nM,–,> 10000 nM,340 nM,410 nM,400 nM,970 nM,–,50 nM,–,–,–,–,–
CCCNCCc1ccc(Cl)c(-c2ccccc2OC)c1.Cl,> 10000 nM,41 nM,140 nM,> 10000 nM,Not Active,> 10000 nM,600 nM,250 nM,> 10000 nM,240 nM,8.7 nM,170 nM,–,–,–,1000 nM,8.51 nM
CCCN(CCC)CCc1ccc(Cl)c(-c2ccccc2OC)c1,> 10000 nM,38 nM,65 nM,> 10000 nM,Not Active,> 10000 nM,1200 nM,160 nM,> 10000 nM,2900 nM,20 nM,230 nM,–,–,–,1400 nM,–
COc1ccccc1-c1cc(CN(C)C)ccc1Cl,4100 nM,1300 nM,2100 nM,1000 nM,–,270 nM,360 nM,830 nM,440 nM,220 nM,–,11 nM,–,–,480 nM,1100 nM,20 nM
CCCN(CCC)Cc1ccc(Cl)c(-c2ccccc2OC)c1,> 10000 nM,> 10000 nM,400 nM,> 10000 nM,Not Active,2600 nM,> 10000 nM,> 10000 nM,> 10000 nM,> 10000 nM,> 10000 nM,80 nM,–,–,–,–,–
CCCNCc1ccc(Cl)c(-c2ccccc2OC)c1,> 10000 nM,220 nM,420 nM,> 10000 nM,–,200 nM,670 nM,640 nM,3500 nM,120 nM,–,12 nM,–,–,–,–,–
CCN(CC)Cc1ccc(Cl)c(-c2ccccc2OC)c1,> 10000 nM,> 10000 nM,1700 nM,> 10000 nM,Not Active,820 nM,> 10000 nM,> 10000 nM,2000 nM,230 nM,110 nM,67 nM,–,–,–,–,–
COc1ccccc1-c1cc(CCN(C)C)ccc1Cl,2200 nM,86 nM,280 nM,> 10000 nM,–,> 10000 nM,250 nM,74 nM,1000 nM,380 nM,2.5 nM,280 nM,–,–,56 nM,84 nM,–
CCNCc1ccc(Cl)c(-c2ccccc2OC)c1,> 10000 nM,220 nM,840 nM,> 10000 nM,–,45 nM,910 nM,210 nM,1400 nM,1800 nM,–,19 nM,–,–,–,–,–
